Test [1] addresses Pantothenate synthetase (Mycobacterium tuberculosis (strain ATCC 25618 / H37Rv)) (UniProt P9WIL5). The test is described as follows: Coupled enzyme confirmation of inhibitors against recombinant Mtb PanC (AID 375; call rule not given here;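 also: 0% = full reaction with vehicle and 100% = no enzyme background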). Particulars: coupled enzyme assay; at 10 µM, stronger effect = higher value.
A short description of test [2]: Her2 expression decrease, cell viability multiplex – SKBR3 breast tumor cells, AlphaScreen, ATP viability, primary screen (AID 461;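 active = Her2 level under about 52% in both replicate screens, with viability over 70% of control, limit read from the data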;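 as to Her2 level: lower value means less Her2 protein in the cells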;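 as to viability: percent of carrier control wells set as 100% viability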). Particulars: SKBR3 Her2 protein level, 18-24 h, measured here: SKBR3 viability, ATP luminescence, at 10 µM. Background: In Alpha technology, singlet oxygen from a donor bead excites a nearby acceptor bead.
The target in test [3] is Receptor tyrosine-protein kinase erbB-2 (Homo sapiens) (UniProt P04626). The description is as above. Particulars: 18-24 h, at 10 µM, stronger effect = lower value.
Sequence of Receptor tyrosine-protein kinase erbB-2 (Homo sapiens) (P04626 whole entry, looked up): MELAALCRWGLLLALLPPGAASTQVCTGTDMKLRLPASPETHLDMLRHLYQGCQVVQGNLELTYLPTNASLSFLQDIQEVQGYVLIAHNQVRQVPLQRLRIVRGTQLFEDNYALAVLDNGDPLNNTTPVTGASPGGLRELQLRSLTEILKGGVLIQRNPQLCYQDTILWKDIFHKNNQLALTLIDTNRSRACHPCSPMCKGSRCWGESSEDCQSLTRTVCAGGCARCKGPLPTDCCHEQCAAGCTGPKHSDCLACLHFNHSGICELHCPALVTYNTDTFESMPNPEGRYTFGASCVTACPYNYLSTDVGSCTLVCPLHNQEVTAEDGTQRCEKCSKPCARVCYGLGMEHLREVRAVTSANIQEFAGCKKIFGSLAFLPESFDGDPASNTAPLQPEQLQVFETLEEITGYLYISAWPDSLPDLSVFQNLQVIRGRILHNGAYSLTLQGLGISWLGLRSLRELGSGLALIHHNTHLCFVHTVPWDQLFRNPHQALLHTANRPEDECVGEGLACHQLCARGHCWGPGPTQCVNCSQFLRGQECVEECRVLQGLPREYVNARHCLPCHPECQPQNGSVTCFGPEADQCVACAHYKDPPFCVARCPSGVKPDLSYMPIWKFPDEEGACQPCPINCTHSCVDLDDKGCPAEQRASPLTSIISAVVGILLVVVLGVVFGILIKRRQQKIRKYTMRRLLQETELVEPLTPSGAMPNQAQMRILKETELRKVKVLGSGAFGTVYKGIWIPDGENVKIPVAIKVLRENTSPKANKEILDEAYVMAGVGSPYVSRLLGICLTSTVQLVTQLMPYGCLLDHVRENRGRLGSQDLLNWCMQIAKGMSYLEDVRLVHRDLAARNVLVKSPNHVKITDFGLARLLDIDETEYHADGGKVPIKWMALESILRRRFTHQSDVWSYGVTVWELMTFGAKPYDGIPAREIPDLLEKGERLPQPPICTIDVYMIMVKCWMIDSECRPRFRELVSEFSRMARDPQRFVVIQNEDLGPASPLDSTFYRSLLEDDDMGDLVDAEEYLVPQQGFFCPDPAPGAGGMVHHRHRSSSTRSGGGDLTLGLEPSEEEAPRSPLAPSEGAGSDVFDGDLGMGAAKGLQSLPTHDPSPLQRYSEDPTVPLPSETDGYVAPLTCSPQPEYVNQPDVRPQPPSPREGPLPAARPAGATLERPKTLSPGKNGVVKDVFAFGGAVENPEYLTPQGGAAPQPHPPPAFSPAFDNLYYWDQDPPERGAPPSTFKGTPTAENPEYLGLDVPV
A short description of test [4]: reduced viability of SK-BR-3 breast cancer cells – cell-based, 24 h, human, pilot screen (AID 572).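 Also: compound exposure lasted between 18 and 24 h rather than exactly 24 h; 100% = carrier-treated control wells.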 The following applies: SK-BR-3 viability, CellTiter-Glo luminescence, at 10 µM, stronger effect = lower value. For orientation: Cellular ATP, detected with luciferase, serves as a proxy for viable cell number.
Test [5] in a line: HUVEC growth inhibition – cell-based, human, primary screen (AID 575;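 active = viability at or below 30% in both replicate assays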;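 also: 100% = median of untreated cell wells with 0.1% DMSO on each plate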). Particulars: HUVEC proliferation, CellTiter-Glo luminescence, 72 h; at 10 µM; stronger effect = lower value. In short, it runs like this: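 System: primary human umbilical vein endothelial cells; Quantity: 1250 endothelial cells in each well; Buffer or medium: supplemented EBM, 2% fetal bovine serum; Doses: one dose, 10 µM final, 0.1% DMSO; Incubation: 72 h compound incubation; Technique: ATP-based CellTiter-Glo luminescent read; Evaluation: percent of median DMSO-control luminescence; Controls: vehicle and MePR control wells.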

A short description of test [6]: H69AR cell proliferation blockers – human, duplicate replicates, primary screen (AID 580;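 active = viability at or under a set limit in both replicates, limit being median viability minus 3 SD, cut at about 48% in these data, passing the limit was not always enough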;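 also: 100% = mean luminescence of untreated wells and 0% = no signal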). The following applies: H69AR lung tumor cells viability, ATP luminescence, 72 h; at 10 µM; stronger effect = lower value.
Test [7] in a line: MRP1 drug-resistance reversers in H69AR cells – cell-based, doxorubicin co-treatment, pilot screen (AID 601;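 active = viability loss from added drug above about 55%, and viability with drug at most 40%, in both replicates, limit read from the data, passing the limit was not always enough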). Particulars: CellTiter-Glo, 72 h, at 10 µM; for differential viability (reversal): stronger effect = higher value.
A short description of test [8]: yeast transport mutant growth inhibition pilot in 384-well plates, post-Golgi transport modulator project (AID 636; in the data active = inhibition above about 31%). Particulars: absorbance 615 nm, about 18 h, stronger effect = higher value.
A short description of test [9]: growth suppression of yeast trafficking mutant, preliminary HTS, modulators of trafficking downstream of Golgi apparatus project, 1536-format plate, OD 615 nm (AID 637; in the data active = inhibition above about 30%). The following applies: yeast transport mutant growth, absorbance 615 nm, 18 h; stronger effect = higher value.
Where [10] appears, read: H69AR cells + 2 uM doxorubicin, measured here: viability with 2 uM doxorubicin, stronger effect = lower value.
[11] abbreviates: H69AR cells, compound alone cytotoxicity.

As a reminder, the inhibition is the drop in the measured response relative to a control, in per cent. One may read the viability as a read-out of living cells in per cent, often relative to untreated cells.

Activity calls are given as the source filed them.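 The calls were made as follows, unless noted: active = viability at or below 10% of carrier control in both of two separate runs; inconclusive = viability at or below 10% in only one of the two runs; inactive = the rest.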

Sequence of Pantothenate synthetase (Mycobacterium tuberculosis (strain ATCC 25618 / H37Rv)) (P9WIL5 whole entry, looked up): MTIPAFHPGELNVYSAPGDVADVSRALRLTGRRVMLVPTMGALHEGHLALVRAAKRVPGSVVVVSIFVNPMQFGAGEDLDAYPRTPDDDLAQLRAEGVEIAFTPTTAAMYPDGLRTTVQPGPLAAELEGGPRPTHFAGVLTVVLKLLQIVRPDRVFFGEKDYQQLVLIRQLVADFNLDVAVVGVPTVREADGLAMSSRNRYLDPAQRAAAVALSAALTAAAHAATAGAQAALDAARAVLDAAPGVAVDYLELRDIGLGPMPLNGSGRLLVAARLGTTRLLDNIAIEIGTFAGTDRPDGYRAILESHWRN

Consider `C=CCn1c(O)c(C(C)=Nc2ccc(N(CC)CC)cc2)c(=O)[nH]c1=O`, for which the inhibition was 1% (inactive) in [1], -2.08% (inactive) in test [8] and -8% (inactive) in test [9]. Besides, the viability was 102% in test [2]; 102% (inactive) in test [4]; 62.6% (inactive) in test [5]; 16.3% (active) in test [6]; 79.7% in [7] (setting [10]); 16.3% in [7] (setting [11]). Moreover, in test [3], the Her2 level is 105% (inactive). Besides, the differential viability (reversal) in test [7] (H69AR cells + 2 uM doxorubicin) was -63.3% (inactive).
Turning to `CC#CP(=O)(OCC)C(O)(c1ccccc1)C(F)(F)F` (centres undefined), the inhibition in test [1] is 0% (inactive); in test [8], -2.93% (inactive); in test [9] it was 2.13% (inactive). Further, the viability was 91% in test [2]; 91% (inactive) in test [4]; 96.7% (inactive) in test [5]; 96.9% (inactive) in test [6]; 82.5% in [7] (setting [10]); 96.9% in test [7] (setting [11]). Besides, the Her2 level in test [3] was 85% (inactive). In [7] (H69AR cells + 2 uM doxorubicin), the differential viability (reversal) was 14.4% (inactive).
Consider `Cc1ccc(C)c(NC(=O)CSc2nnc([C@@H](N)Cc3c[nH]c4ccccc34)o2)c1`, for which the inhibition in test [1] is 6% (inactive); in test [8], -5.2% (inactive); in test [9] it was -4.13% (inactive). Further, the viability is 101% in [2]; 101% (inactive) in [4]; 86.9% (inactive) in [5]; 106% (inactive) in test [6]; 92.9% in [7] (setting [10]); 106% in test [7] (setting [11]). For the same compound, the Her2 level in test [3] is 94.5% (inactive). The differential viability (reversal) in test [7] (H69AR cells + 2 uM doxorubicin) is 13.5% (inactive).
Take `Nc1ccc(C2(c3ccc(N)cc3)CN3CCC2CC3)cc1`: the values for the inhibition in [1], in [8] and in [9] were 0% (inactive), -5.75% (inactive) and 0% (inactive), respectively. Moreover, the viability in test [2] was 120%; in test [4] it was 120% (inactive); in test [5] it was 85.5% (inactive); in test [6], 106% (inactive); in test [7] (setting [10]) it was 100%; in [7] (setting [11]), 106%. The Her2 level in test [3] is 88% (inactive). In test [7] (H69AR cells + 2 uM doxorubicin), the differential viability (reversal) was 6.37% (inactive).
Regarding `CCC(=NCCCN1CCOCC1)c1c(O)n(Cc2ccccc2)c(=O)[nH]c1=O`, the inhibition was 0% (inactive) in [1], -5.41% (inactive) in test [8] and -5.56% (inactive) in test [9]. Also, the viability in [2] was 108%; in test [4], 108% (inactive); in test [5], 84.3% (inactive); in test [6], 89.2% (inactive); in test [7] (setting [10]), 90.7%; in [7] (setting [11]) it was 89.2%. Also, the Her2 level in [3] is 107% (inactive). Further, in test [7] (H69AR cells + 2 uM doxorubicin), the differential viability (reversal) was -1.53% (inactive).
In the case of `Cn1c(O)c(C=NCc2ccco2)c(=O)n(C)c1=O`, the inhibition in test [1] was 0% (inactive); in [8] it was -4.53% (inactive); in [9], 14.7% (inactive). Besides, the viability in test [2] is 106%; in test [4] it was 106% (inactive); in test [5], 96.8% (inactive); in test [6] it was 95.1% (inactive); in test [7] (setting [10]), 90.1%; in test [7] (setting [11]), 95.1%. In addition, the Her2 level in test [3] was 96% (inactive). Moreover, the differential viability (reversal) in test [7] (H69AR cells + 2 uM doxorubicin) is 5% (inactive).
For `CCN(CC)CCN=Cc1c(O)n(CCC2=CCCCC2)c(=O)[nH]c1=O`, the inhibition in test [1] is 5% (inactive); in test [8] it was -5.84% (inactive); in test [9] it was -4.29% (inactive). The viability is 90.5% in test [2]; 90.5% (inactive) in test [4]; 62.5% (inactive) in test [5]; 74.7% (inactive) in [6]; 86.1% in test [7] (setting [10]); 74.7% in test [7] (setting [11]). Also, the Her2 level in [3] is 86% (inactive). For the same compound, the differential viability (reversal) in test [7] (H69AR cells + 2 uM doxorubicin) was -11.4% (inactive).
With `C=CCn1c(O)c(C(C)=NCCCO)c(=O)[nH]c1=O`, the inhibition in test [1] is 0% (inactive); in test [8] it was -4.94% (inactive); in test [9], -8.5% (inactive). Besides, the viability was 93% in [2]; 93% (inactive) in [4]; 107% (inactive) in test [5]; 94.3% (inactive) in test [6]; 92.1% in test [7] (setting [10]); 94.3% in [7] (setting [11]). Further, the Her2 level in [3] was 114% (inactive). Besides, the differential viability (reversal) in test [7] (H69AR cells + 2 uM doxorubicin) was 2.26% (inactive).
In the case of `CC(C)OCCCNC(=O)c1c(N)n(CC2CCCO2)c2nc3ccccc3nc12` (centres undefined), the inhibition is 2% (inactive) in test [1], -4.8% (inactive) in test [8] and -4.13% (inactive) in test [9]. The viability in test [2] was 100%; in test [4] it was 100% (inactive); in test [5], 55.2% (inactive); in test [6], 59.6% (inactive); in test [7] (setting [10]), 79.2%; in test [7] (setting [11]), 59.6%. Also, the Her2 level in test [3] is 71.5% (inactive). For the same compound, the differential viability (reversal) in test [7] (H69AR cells + 2 uM doxorubicin) was -19.6% (inactive).
Take `CCOc1ccc(-n2c(O)c(C=NCCN(CC)CC)c(=O)[nH]c2=O)cc1`: the inhibition in test [1] is 0% (inactive); in [8], 2.13% (inactive); in test [9], -8.06% (inactive). Besides, the viability in test [2] is 87%; in [4] it was 87% (inactive); in test [5], 100% (inactive); in test [6], 103% (inactive); in [7] (setting [10]) it was 103%; in test [7] (setting [11]) it was 103%. Moreover, the Her2 level in test [3] is 105% (inactive). Besides, the differential viability (reversal) in test [7] (H69AR cells + 2 uM doxorubicin) was -0.4% (inactive).
`CSc1ccc(CNC2CN3CCC2CC3)cc1` (centres undefined): the inhibition in test [1] is 0% (inactive); in [8], -3.47% (inactive); in test [9], -3.77% (inactive). For the same compound, the viability in test [2] is 89.5%; in [4] it was 89.5% (inactive); in test [5], 91.2% (inactive); in test [6] it was 89.1% (inactive); in test [7] (setting [10]), 81.8%; in test [7] (setting [11]) it was 89.1%. The Her2 level in test [3] is 93.5% (inactive). The differential viability (reversal) in test [7] (H69AR cells + 2 uM doxorubicin) is 7.31% (inactive).
`NC(=O)OCCSc1nnc(-c2cccc(C(N)=S)c2)o1`: the values for the inhibition in test [1], in test [8] and in test [9] were 2% (inactive), -6% (inactive) and 0.65% (inactive), respectively. Also, the viability in test [2] is 103%; in [4], 103% (inactive); in [5], 108% (inactive); in [6] it was 105% (inactive); in test [7] (setting [10]) it was 91%; in [7] (setting [11]) it was 105%. In [3], the Her2 level was 88% (inactive). Besides, the differential viability (reversal) in test [7] (H69AR cells + 2 uM doxorubicin) is 13.7% (inactive).
Regarding `CCOc1ccc(-n2c(O)c(C=NCCN3CCNCC3)c(=O)[nH]c2=O)cc1`, the inhibition was 3% (inactive) in test [1], -1.58% (inactive) in test [8] and -3.71% (inactive) in test [9]. Besides, the viability is 102% in test [2]; 102% (inactive) in test [4]; 100% (inactive) in test [5]; 89% (inactive) in test [6]; 93.8% in [7] (setting [10]); 89% in test [7] (setting [11]). For the same compound, in test [3], the Her2 level is 77.5% (inactive). The differential viability (reversal) in test [7] (H69AR cells + 2 uM doxorubicin) is -4.71% (inactive).
For the compound `CC(C)=CCSc1nnc([C@@H](N)Cc2c[nH]c3ccccc23)o1`, the inhibition in test [1] is 7% (inactive); in test [8], -0.27% (inactive); in [9], -8.39% (inactive). Moreover, the viability was 102% in test [2]; 102% (inactive) in test [4]; 75.4% (inactive) in [5]; 94% (inactive) in test [6]; 91.2% in [7] (setting [10]); 94% in test [7] (setting [11]). For the same compound, the Her2 level in test [3] was 110% (inactive). Besides, the differential viability (reversal) in test [7] (H69AR cells + 2 uM doxorubicin) was 2.83% (inactive).

Values taken from PubChem BioAssay.
